From ChEMBL document CHEMBL5653631, “A Potent and Selective ULK1 Inhibitor Suppresses Autophagy and Sensitizes Cancer Cells to Nutrient Stress” (iScience, 2018)
Each block holds one molecule with its values, some of them ahead of it.

Legend:
[1] = biological target: DNA-PK/Ku70/Ku85 (Homo sapiens) (UniProt P78527+P12956+P13010); assay: Inhibition of human recombinant DNAPK at 500 nM related to control ULK1; format: protein-complex assay
[2] = biological target: Myosin light chain kinase, smooth muscle (Homo sapiens) (UniProt Q15746); assay: Inhibition of human recombinant smMLCK at 500 nM related to control ULK1
[3] = biological target: T1, G protein-coupled receptor kinase 3 (Homo sapiens) (UniProt P35626); assay: Inhibition of human recombinant BARK2 at 500 nM related to control ULK1
T1 sequence (whole entry): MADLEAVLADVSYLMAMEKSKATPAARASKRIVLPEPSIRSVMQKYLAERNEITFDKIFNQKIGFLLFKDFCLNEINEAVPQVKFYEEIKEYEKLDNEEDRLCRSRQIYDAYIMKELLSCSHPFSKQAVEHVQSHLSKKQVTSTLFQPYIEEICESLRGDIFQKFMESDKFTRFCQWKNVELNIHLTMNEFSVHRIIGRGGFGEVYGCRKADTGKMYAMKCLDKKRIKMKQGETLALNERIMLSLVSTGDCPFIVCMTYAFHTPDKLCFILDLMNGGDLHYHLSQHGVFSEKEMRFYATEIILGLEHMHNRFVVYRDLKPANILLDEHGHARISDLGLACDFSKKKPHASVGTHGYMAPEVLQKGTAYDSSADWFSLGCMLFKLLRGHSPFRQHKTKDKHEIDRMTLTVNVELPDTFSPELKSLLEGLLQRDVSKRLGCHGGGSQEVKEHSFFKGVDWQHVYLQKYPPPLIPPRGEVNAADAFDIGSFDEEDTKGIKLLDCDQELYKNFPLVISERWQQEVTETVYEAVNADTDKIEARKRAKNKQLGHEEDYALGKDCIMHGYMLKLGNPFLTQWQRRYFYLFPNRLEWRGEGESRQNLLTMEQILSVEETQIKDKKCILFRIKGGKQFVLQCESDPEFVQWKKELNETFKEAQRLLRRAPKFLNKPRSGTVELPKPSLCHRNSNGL

[4] = biological target: 5'-AMP-activated protein kinase catalytic subunit alpha-2 (Homo sapiens) (UniProt P54646); assay: Inhibition of human recombinant AMPKa2 at 500 nM related to control ULK1
How it was run: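 Panel of 327 recombinant human kinases, each assayed in vitro by radiometric activity assay in duplicate at a single inhibitor concentration per compound, chosen with reference to its ULK1 inhibition. Activity remaining was expressed as percent of vehicle control, and percent inhibition was calculated as 100 minus percent activity remaining.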

[5] = biological target: Dual specificity mitogen-activated protein kinase kinase 2 (Homo sapiens) (UniProt P36507); assay: Inhibition of human recombinant MAP2K2 at 500 nM related to control ULK1
[6] = biological target: Serine/threonine-protein kinase MAK (Homo sapiens) (UniProt P20794); assay: Inhibition of human recombinant MAK at 15 nM in presence of ATP by radiometric assay relative to control
Homo sapiens = species: Homo sapiens; assay: Inhibition of human recombinant ABL at 15 nM related to control ULK1
[7] = biological target: Ephrin type-A receptor 7 (Homo sapiens) (UniProt Q15375); assay: Inhibition of human recombinant EphA7 at 15 nM related to control ULK1
[8] = biological target: Serine/threonine-protein kinase B-raf (Homo sapiens) (UniProt P15056); assay: Inhibition of human recombinant BRAF at 15 nM related to control ULK1
[9] = biological target: Interleukin-1 receptor-associated kinase 1 (Homo sapiens) (UniProt P51617); assay: Inhibition of human recombinant IRAK1 at 15 nM in presence of ATP by radiometric assay relative to control
[10] = biological target: T2, cGMP-dependent protein kinase 1 (Homo sapiens) (UniProt Q13976); assay: Inhibition of human recombinant PKG1 at 40 nM related to control ULK1
T2 sequence (whole entry): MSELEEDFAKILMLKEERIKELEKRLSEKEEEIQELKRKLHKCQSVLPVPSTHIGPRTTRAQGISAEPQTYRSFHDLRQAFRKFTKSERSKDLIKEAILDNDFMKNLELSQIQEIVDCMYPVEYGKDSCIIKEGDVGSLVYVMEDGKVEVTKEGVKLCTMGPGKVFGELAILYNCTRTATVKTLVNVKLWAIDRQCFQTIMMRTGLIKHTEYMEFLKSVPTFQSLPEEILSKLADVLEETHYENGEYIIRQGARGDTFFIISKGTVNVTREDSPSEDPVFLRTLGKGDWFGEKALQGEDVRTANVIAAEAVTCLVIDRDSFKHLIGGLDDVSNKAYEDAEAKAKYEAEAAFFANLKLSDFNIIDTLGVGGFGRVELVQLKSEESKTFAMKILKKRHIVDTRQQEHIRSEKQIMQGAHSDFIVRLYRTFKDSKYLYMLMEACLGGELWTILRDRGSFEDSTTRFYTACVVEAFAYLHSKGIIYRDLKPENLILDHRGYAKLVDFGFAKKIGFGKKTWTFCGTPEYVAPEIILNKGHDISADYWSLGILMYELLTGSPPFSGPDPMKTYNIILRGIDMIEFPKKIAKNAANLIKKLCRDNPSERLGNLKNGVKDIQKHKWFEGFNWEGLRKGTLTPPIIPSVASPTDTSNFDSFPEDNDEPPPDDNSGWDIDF

[11] = biological target: Tyrosine-protein kinase Blk (Homo sapiens) (UniProt P51451); assay: Inhibition of human recombinant BLK at 40 nM in presence of ATP by radiometric assay relative to control
How it was run: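 Part of a radiometric in vitro activity panel of 327 recombinant human kinases. Each kinase was tested in duplicate at one inhibitor concentration. Activity remaining was expressed as a percentage of the vehicle control, and percent inhibition was taken as 100 minus that value.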

Ephrin type-A receptor 7 (Homo sapiens), sequence (Q15375 28-998 limits assumed): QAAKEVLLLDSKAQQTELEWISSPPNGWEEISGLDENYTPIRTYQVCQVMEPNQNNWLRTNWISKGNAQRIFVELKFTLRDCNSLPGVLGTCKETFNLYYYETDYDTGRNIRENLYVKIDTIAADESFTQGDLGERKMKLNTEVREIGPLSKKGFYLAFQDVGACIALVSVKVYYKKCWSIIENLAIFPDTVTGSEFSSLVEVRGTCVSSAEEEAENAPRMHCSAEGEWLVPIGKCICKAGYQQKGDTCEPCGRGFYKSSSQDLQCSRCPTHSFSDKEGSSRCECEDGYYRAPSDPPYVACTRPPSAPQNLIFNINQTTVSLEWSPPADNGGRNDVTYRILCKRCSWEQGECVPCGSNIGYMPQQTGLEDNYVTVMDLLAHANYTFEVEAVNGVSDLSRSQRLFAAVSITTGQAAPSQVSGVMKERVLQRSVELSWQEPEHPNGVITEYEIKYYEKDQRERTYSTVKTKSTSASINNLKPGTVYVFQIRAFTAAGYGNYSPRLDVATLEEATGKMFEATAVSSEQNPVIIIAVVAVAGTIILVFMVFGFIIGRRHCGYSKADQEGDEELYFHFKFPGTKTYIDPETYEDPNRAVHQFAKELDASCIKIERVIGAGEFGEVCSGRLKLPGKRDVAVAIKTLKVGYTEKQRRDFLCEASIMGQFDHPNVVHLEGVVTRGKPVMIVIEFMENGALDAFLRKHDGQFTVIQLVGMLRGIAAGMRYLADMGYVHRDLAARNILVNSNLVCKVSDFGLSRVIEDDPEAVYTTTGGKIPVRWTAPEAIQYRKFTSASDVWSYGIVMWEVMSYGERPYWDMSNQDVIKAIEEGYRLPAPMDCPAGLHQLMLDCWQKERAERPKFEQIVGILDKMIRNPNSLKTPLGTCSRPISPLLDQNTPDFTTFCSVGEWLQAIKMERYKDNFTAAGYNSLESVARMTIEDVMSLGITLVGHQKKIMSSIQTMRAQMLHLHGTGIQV
Tyrosine-protein kinase Blk (Homo sapiens), sequence (P51451 2-505 limits assumed): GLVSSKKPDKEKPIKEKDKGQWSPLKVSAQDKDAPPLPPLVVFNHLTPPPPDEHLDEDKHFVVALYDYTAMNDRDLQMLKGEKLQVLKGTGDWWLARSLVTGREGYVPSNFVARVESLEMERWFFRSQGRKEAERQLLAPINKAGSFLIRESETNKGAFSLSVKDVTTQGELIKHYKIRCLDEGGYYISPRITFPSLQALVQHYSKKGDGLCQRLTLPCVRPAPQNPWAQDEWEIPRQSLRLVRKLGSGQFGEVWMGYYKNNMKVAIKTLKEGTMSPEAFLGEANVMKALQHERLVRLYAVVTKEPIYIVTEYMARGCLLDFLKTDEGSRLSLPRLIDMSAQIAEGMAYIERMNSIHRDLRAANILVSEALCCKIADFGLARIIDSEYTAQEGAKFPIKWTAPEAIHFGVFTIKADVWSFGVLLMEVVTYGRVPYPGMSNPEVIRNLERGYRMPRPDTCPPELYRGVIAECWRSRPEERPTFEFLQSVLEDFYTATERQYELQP
5'-AMP-activated protein kinase catalytic subunit alpha-2 (Homo sapiens), sequence (P54646 whole entry, looked up): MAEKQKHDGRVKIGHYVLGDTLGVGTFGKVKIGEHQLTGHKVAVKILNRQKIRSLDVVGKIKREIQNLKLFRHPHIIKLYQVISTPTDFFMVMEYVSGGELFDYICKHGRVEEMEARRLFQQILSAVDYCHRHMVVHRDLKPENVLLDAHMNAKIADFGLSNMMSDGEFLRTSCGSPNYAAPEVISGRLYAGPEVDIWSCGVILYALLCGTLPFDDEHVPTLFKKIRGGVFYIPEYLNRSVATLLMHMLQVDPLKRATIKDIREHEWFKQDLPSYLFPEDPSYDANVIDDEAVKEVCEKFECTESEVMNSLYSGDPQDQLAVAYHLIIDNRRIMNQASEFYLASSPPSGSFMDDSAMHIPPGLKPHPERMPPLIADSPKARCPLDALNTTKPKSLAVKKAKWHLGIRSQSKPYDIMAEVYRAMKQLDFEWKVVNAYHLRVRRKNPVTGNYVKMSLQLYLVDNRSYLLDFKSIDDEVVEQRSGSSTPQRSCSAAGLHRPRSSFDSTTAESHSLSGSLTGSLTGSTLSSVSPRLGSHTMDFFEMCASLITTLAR
Interleukin-1 receptor-associated kinase 1 (Homo sapiens), sequence (P51617 whole entry, looked up): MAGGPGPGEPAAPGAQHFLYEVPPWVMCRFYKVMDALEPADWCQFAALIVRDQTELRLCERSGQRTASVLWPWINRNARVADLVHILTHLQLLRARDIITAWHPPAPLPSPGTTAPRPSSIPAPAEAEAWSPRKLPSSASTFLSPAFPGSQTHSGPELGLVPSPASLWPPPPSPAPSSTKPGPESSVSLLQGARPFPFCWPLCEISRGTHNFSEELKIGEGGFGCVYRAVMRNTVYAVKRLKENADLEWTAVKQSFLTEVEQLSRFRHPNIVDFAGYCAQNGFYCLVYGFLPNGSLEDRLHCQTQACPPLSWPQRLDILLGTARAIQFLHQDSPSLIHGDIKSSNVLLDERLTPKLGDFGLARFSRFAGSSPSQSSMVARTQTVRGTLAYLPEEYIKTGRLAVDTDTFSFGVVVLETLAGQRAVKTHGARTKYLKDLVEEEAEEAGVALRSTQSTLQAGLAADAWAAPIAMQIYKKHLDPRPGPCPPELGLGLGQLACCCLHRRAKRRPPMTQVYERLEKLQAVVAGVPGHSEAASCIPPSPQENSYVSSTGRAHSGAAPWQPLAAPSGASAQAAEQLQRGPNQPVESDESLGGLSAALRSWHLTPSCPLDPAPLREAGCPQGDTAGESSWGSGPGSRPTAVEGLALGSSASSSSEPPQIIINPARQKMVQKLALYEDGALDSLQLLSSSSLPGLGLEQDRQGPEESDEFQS
Serine/threonine-protein kinase B-raf (Homo sapiens), sequence (P15056 whole entry): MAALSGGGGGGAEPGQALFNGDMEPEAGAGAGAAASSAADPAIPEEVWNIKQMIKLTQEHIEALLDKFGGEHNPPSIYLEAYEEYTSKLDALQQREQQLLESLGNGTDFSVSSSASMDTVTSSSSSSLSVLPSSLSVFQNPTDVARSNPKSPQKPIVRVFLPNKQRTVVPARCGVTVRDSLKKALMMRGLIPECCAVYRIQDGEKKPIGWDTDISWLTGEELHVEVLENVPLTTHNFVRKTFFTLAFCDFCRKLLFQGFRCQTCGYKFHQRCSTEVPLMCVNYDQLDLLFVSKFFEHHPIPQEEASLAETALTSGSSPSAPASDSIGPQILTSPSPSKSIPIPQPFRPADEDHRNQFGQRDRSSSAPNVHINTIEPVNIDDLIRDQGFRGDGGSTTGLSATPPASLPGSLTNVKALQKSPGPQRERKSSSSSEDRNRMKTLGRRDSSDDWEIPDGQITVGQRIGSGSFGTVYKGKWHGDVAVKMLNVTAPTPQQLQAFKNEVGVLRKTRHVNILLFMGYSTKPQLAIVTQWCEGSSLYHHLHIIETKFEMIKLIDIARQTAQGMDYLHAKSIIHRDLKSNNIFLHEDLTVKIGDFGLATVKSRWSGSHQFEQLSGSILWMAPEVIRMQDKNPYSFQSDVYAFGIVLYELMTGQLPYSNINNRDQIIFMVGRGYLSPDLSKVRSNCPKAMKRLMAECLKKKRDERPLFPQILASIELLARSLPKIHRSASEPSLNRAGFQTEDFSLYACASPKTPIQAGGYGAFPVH
Dual specificity mitogen-activated protein kinase kinase 2 (Homo sapiens), sequence (P36507 whole entry): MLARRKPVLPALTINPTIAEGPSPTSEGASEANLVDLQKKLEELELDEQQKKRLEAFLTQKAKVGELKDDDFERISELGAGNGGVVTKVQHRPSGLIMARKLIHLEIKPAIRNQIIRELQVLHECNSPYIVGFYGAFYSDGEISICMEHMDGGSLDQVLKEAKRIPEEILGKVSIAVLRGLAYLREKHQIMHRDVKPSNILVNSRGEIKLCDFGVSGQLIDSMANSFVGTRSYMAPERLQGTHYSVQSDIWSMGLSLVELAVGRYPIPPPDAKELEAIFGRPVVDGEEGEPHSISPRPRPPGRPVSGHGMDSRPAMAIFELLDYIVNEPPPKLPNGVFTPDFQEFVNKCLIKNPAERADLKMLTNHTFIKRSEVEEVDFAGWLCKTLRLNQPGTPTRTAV
Serine/threonine-protein kinase MAK (Homo sapiens), sequence (P20794 whole entry, looked up): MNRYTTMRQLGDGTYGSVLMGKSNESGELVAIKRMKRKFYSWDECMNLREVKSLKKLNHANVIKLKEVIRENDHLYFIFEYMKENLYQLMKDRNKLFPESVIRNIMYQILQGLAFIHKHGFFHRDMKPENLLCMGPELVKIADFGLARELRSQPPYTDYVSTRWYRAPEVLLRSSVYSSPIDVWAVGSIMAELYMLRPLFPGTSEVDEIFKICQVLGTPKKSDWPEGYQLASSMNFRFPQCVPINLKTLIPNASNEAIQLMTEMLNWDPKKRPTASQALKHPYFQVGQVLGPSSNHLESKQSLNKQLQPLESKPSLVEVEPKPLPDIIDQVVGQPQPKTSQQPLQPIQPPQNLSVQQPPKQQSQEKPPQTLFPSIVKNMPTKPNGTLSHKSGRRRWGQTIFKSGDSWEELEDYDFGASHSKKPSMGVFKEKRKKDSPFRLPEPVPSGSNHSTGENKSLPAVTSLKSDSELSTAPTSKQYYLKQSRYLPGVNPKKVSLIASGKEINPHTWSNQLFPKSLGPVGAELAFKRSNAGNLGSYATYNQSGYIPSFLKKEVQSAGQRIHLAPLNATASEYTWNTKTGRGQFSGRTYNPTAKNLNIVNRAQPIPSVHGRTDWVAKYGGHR

fold change (FC) [1]: 0.16
fold change (FC) [2]: 0.07
fold change (FC) [3]: 0.09
fold change (FC) [4]: 0.77
fold change (FC) [5]: 0
SMILES: CNC(=O)c1ccccc1Oc1nc(Nc2cc(OC)c(OC)c(OC)c2)ncc1Br

inhibition [6]: 5%
fold change (FC) (Homo sapiens): 0.93
fold change (FC) [7]: 0
fold change (FC) [8]: 0.13
inhibition [9]: 36%
SMILES: CC(C)[C@H](NC(=O)c1cc(-c2cnn3cc(-c4ccc(OCCN5CCCCC5)cc4)cnc23)cs1)C(F)(F)F

fold change (FC) [10]: 0.08
inhibition [11]: 17%
SMILES: O=C(N[C@@H](C1CC1)C(F)(F)F)c1cc(-c2cnn3cc(-c4ccc(F)cc4)cnc23)cs1
